This data set relates to MS2 coat protein. Nature of the data set: apparent Kd, MS2 coat protein; higher = weaker binding; RNA-MaP array; FMN 200 µM where present. The procedure, abridged: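 Green signal from SNAP-549-labelled MS2 coat protein was normalised to red-channel RNA signal and to the median Fmax of control clusters. The protein was titrated from 0.7 or 1.5 nM, doubling to 3 µM, without and then with constant ligand, over designs transcribed by stalled E. coli RNA polymerase on Illumina sequencing-chip clusters, in 100 mM Tris-HCl pH 7.5, 80 mM KCl, 4 mM MgCl2, BSA, DTT, yeast tRNA and Tween-20. The apparent Kd is the median of filtered per-cluster binding-curve fits.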

[1] abbreviates: designed as: ON switch for flavin mononucleotide, no ligand.
Where [2] appears, read: ligand present: flavin mononucleotide, designed as: ON switch for flavin mononucleotide.
Where [3] appears, read: designed as: OFF switch for flavin mononucleotide, no ligand.
Setting [4] is: ligand present: flavin mononucleotide, designed as: OFF switch for flavin mononucleotide.

On to “GUAGAACAUGAGGAUCACCCAUGUGAGGGCGCAUGAGGAUAUGUCCGUACCUAGCAUACGAUAGAAGGCAUGGUGC”, for which the apparent Kd (as a rule, the concentration giving half-maximal binding under the conditions of the assay) was determined as 38.7 nM under setting [1] and 27.4 nM under setting [2].
As to “CGUUGAUGAGGAUAUCGAUGUUAGUACAUGAGGAUCACCCAUGUUAUCCAAGUGUCGGAUCGAGAAGGUAUUGGAC”, the “apparent Kd” value came out at 320 nM under setting [3] and 306 nM under setting [4].
The corresponding values for “UUAGGACAUGAGGAUCACCCAUGUGAGGAUAUGCUGCAGGGAGGUCCCAGCAAUAUUCGUAGAAGGCAUAAGGG” are 221 nM and 177 nM.
Turning to “GAGUCUCUAUUAGAACCGAUACGAACAUGAGGAUCACCCAUGUAGGAUAUGCUAAAAGUUGUGUUGCAGAAGGACAUUUAAUGC”, the “apparent Kd” value under setting [3] is 11.2 nM and the “apparent Kd” value under setting [4] stood at 10.9 nM.
In the same order, the values of “UUGUUCCAUGUAGGAUAUGCAUAUUCUUAUUAUGCAGAAGGACAUGAGGAUCACCCAUGUAUGUUAUUAUUAUAUGUUACAUGU” are 72.3 nM and 392 nM.
As for “AUGGCGACGUAGAAGGGUGACAUGAGGAUCACCCAUGUGCCGAUACUUCUCGAGAUGUGUCGGCCACAGGAUAUACGUACCAUC”, the “apparent Kd” value reads like this: under setting [1], 52.3 nM; under setting [2], 58.3 nM.
As to “CUAUUUAAUGCCUCAUGUACAUGAGGAUCACCCAUGUUAACUUAGGAUAUAUUUAUAUUGAUAGAGUAGAAGGAAGUACUAUUU”, the “apparent Kd” value runs as follows: under setting [3], 25.4 nM; under setting [4], 27.3 nM.
As for “AAUAAACAUGAGGAUCACCCAUGUCAGGAUAUGCGUCUAUCCUUAUACCAUAGAUACGGCAGAAGGGACUAAUA”, the “apparent Kd” value reads like this: under setting [3], 24.9 nM; under setting [4], 31 nM.
The corresponding values for “GGUCGACAUGAGGAUCACCCAUGUCAGGAUAUCGUCACUGGAGCUGCGGCUCCAGUGACGAGAAGGGAUAUGAU” are 41.3 nM and 37.4 nM.
Take “UCUGCCGCCGUGAGGAUAUGCCCGCGCGCCCGCGGGCAGAAGGCACAUGAGGAUCACCCAUGUCCCGCGGUUUU”: the “apparent Kd” value is, setting by setting: under setting [3], 16.3 nM; under setting [4], 37.3 nM.
Take “GGAAUAAAUGCAGGAUAUACGUGGAAAGCCUUCAACAUGAGGAUCACCCAUGUAGAAGGGCAUCUCCCGACCGAAUCGGAUCUC”: the “apparent Kd” value amounted to 5.72 nM under setting [3] and 6.25 nM under setting [4].
In the same order, the values of “AGAUAACAUGUAGGAUAUCGAGGCCUGAGGCCUCGAGAAGGACAUGAGGAUCACCCAUGUUUGCCGAGCAUGGAAUCCCGCACU” are 58.6 nM and 425 nM.
The corresponding values for “AAACAUGUCCGAGGAUAUCUGGAAACAUUUUCAAGAGAAGGCGGACAUGAGGAUCACCCAUGUCUCUCCUCAUCCACUACAAAU” are 9.59 nM and 60.6 nM.
In the same order, the values of “AACCCUACUGAGGAUAUGAAACGGCUAGACGCAUCAGAAGGCAGUACAUGAGGAUCACCCAUGUACCUCCGGGC” are 13.3 nM and 20.9 nM.
With “CGUAUGAUGUCAGGAUAUGACGCUGAGAGCACGUCAGAAGGGACAUGAGGAUCACCCAUGUUGGGCUAAUGAAGCUAUGGCACU”, the “apparent Kd” value runs as follows: under setting [3], 14.6 nM; under setting [4], 43.5 nM.
On to “GCAUACAUUCGAGGAUAUCGGUGAACAAAUUAACGAGAAGGCGAUAGAAUGUUUAAUCUUAUAAACAUGAGGAUCACCCAUGUA”, for which the “apparent Kd” value under setting [1] was 35.2 nM and the “apparent Kd” value under setting [2] worked out at 25.2 nM.
Take “CACGGUGAUGUAGGAUAUACGCUGGAAUACAGCGUAGAAGGACAUGAGGAUCACCCAUGUAAAGUGUCUCCAAAUAACACCGUG”: the “apparent Kd” value under setting [3] came to 32.5 nM and the “apparent Kd” value under setting [4] was found to be 90.5 nM.
As for “GCCAUUGCAUGAGGAUAUGCUCCCGUUUCGGGAGCAGAAGGCAUGUCAUAAGACAUGAGGAUCACCCAUGUAUUUAAGAUGGCA”, the “apparent Kd” value reads like this: under setting [1], 273 nM; under setting [2], 11.5 nM.
Take “ACAGUUGAAGCAGGAUAUGUACAUGAGGAUCACCCAUGUUGUCUGAGCGACUGGGAGUGCUAGCUACAGAAGGGCUUUACGACC”: the “apparent Kd” value came to 12.9 nM under setting [3] and 77 nM under setting [4].
On to “GAAUUCGCAUGAGGAUAUGCACUCAUUUCAUGUGCAGAAGGUAUAUCAUUAGACAUGAGGAUCACCCAUGUAUUGGUCAUUAAC”, for which the “apparent Kd” value runs as follows: under setting [1], 15.2 nM; under setting [2], 14 nM.
For “UUACUACAUGAGGAUCACCCAUGUCAGGAUAUUGUAUAUGCCUUGGAAUACGUGUUUACAAGAAGGGACUAUAU”, the “apparent Kd” value by setting is: under setting [3], 24.1 nM; under setting [4], 25.4 nM.
As for “GCAGCAAUCUAAAACAUGAGGAUCACCCAUGUCGAGAGAUAUGAGGAUAUGCAUCUGAAGAAGAUGCAGAAGGCAUUGUGCUGC”, the “apparent Kd” value reads like this: under setting [1], 8.1 nM; under setting [2], 6.15 nM.
As for “CGCCGCACCGGCCUGCGGCAGGGUCAGGAUAUACAUGAGGAUCACCCAUGUGAACGGUGCCCUAUGUAGAAGGGACGAAAAGAA”, the “apparent Kd” value runs as follows: under setting [3], 22.8 nM; under setting [4], 37.5 nM.
For the sequence “GCGUUAUUGUAGAAGGUACAUGAAUAUAUUUAAUACCUCAAGUAACAUGAGGAUCACCCAUGUAGUAAGGAUAUACAUAUACGC”, the “apparent Kd” value runs as follows: under setting [1], 69.4 nM; under setting [2], 52.4 nM.
For “AGCUGUGGCCGAGGAUAUCUAAACCUUCAAACCGAAAUAUAAUCGGACAUGAGGAUCACCCAUGUAGAGAAGGCGGUCUCAGCA”, the “apparent Kd” value was 13.3 nM under setting [3] and 28.8 nM under setting [4].
Take “ACAUGAGGAUCACCCAUGUAGAAUGAAGAAGGUAGAUACUUGAGGAUCACCCAUGUACAUGGGACUAAGGAUAUUCUAAUAAUU”: the “apparent Kd” value reads like this: under setting [1], 144 nM; under setting [2], 105 nM.
For the sequence “GUAAAGUGAGGAUAUGGUAAAUUAAUUAUUAAUUAAUUAAUCCAGAAGGCACAUGAGGAUCACCCAUGUAUAUG”, the “apparent Kd” value worked out at 38.2 nM under setting [3] and 61.3 nM under setting [4].
The corresponding values for “AUCCUGCGAGGAUAUACAUAAUUUUUUUCAUUUUGUUUCGAACAUGAGGAUCACCCAUGUAGAAGGUGCUACAC” are 32.1 nM and 29 nM.
Turning to “GGGCCACAUGAGGAUCACCCAUGUAAACCCGUGCUCAGGGCACAGGAUAUGGGCCUGGAUGAGGCCCAGAAGGGUGGUCUGGCC”, the “apparent Kd” value runs as follows: under setting [1], 40.1 nM; under setting [2], 16.3 nM.
Take “UAGAAGUCAGGAUAUCCAGCUCGUCACUUGCGUGAUGAGUUGGAGAAGGGACAUGAGGAUCACCCAUGUAAAGU”: the “apparent Kd” value stood at 56.3 nM under setting [3] and 58.3 nM under setting [4].
As to “GUAGCAUACGGAGGAUAUUCAUACCGGAAACGGACAUGAGGAUCACCCAUGUGGCGAAAGCCUUGGAAGAAGGCCGUAUGCUAC”, the “apparent Kd” value was 3.96 nM under setting [1] and 3.55 nM under setting [2].
In the same order, the values of “GGGUACAUCGGAGGAUAUCAUGUAAAUACAUGAGGAUCACCCAUGUCGAUGGAGAAAUCGGAGAUUGAGAAGGCCGAUGUACCG” are 16.9 nM and 7.1 nM.
For the sequence “GUUGCUUUCCGAGGAUAUUCCGGGCGUGGCUAUACAUGAGGAUCACCCAUGUGGCGGCCGCCUAGGGAGAAGGCGGGCUGCUUC”, the “apparent Kd” value is, setting by setting: under setting [1], 15.9 nM; under setting [2], 15.7 nM.
As for “UUUAAUUUAAUUAAGAUCACAUGAGGAUCACCCAUGUAUAUAUAGGAUAUCAGCUCGAAUAGAGCUGAGAAGGAUAUAUACAUA”, the “apparent Kd” value under setting [3] was 69.3 nM and the “apparent Kd” value under setting [4] was 36.2 nM.
With “AACAGCUCGUCAGGAUAUAUUAUAUUUAUAUGGAUUAAUGUACAUGAGGAUCACCCAUGUAGUUAGUAGAAGGGACGAGCUGAA”, the “apparent Kd” value under setting [3] came to 8.4 nM and the “apparent Kd” value under setting [4] amounted to 10.8 nM.
As for “GCGUAAGAAUUAAUUGUGACUGACAGAAGGCAAUAGUAUGUGUCCGACAUGAGGAUCACCCAUGUUGAGGAUAUGUCUUGACGC”, the “apparent Kd” value worked out at 4.64 nM under setting [3] and 5 nM under setting [4].
As to “CGUAUGUCAGGAUAUGCGUAUGCCACCCAGGACGGGCGGCAGCAGAAGGGACAUGAGGAUCACCCAUGUUCGGG”, the “apparent Kd” value came to 75 nM under setting [3] and 68.4 nM under setting [4].
As to “AGUUCCUCCGCAGGAUAUGUGCUCUUUAUCACAUGAGGAUCACCCAUGUCAGCCGAAACGGCGAGACAGAAGGGUGGUGGUGCC”, the “apparent Kd” value under setting [1] turned out to be 213 nM and the “apparent Kd” value under setting [2] is 169 nM.
The corresponding values for “GUGCUCGUGUAAGGAUAUGCAGCCGUUUCGGCUGCAGAAGGUACUAUAAUACAUGAGGAUCACCCAUGUCUCUAUAAUUUGGUG” are 148 nM and 214 nM.
Regarding “UGUUGUAUUACAGGAUAUCUAUGAUUUUUAUCUAGAGAAGGGUAUUCACAUGAGGAUCACCCAUGUAUAUACGAGGAAGUUGUG”, the “apparent Kd” value turned out to be 31.2 nM under setting [1] and 30.6 nM under setting [2].
For “AUACAUGAGGAUCACCCAUGUAAUUAAUUAAUUAAUAAGAUCUAGGAUAUCAGCUCGUUUAGAGCUGAGAAGGAGAUCACAUGU”, the “apparent Kd” value by setting is: under setting [1], 23.4 nM; under setting [2], 13.1 nM.
With “GUCAGCUCGGGAGGAUAUACAACACUGCUUCGGCAGUGUAUUAAGAUCACAUGAGGAUCACCCAUGUAGAAGGCACGAGCUGAU”, the “apparent Kd” value under setting [3] worked out at 7.79 nM and the “apparent Kd” value under setting [4] is 51 nM.
Consider “GUCUUCCUAGGAUAUACAUGAGGAUCACCCAUGUAAAGUUUCGUCAAAGGAUAAUCGAGUAGAAGGAGGUGGAU”, for which the “apparent Kd” value amounted to 15 nM under setting [3] and 17.2 nM under setting [4].
Turning to “UUAAUUAAUUAAUUGCAGUUUACAUGAGGAUCACCCAUGUAUAAGGAUAUCGUCAGGAAUACUGACGAGAAGGUAUACAUCUGC”, the “apparent Kd” value under setting [3] came to 19 nM and the “apparent Kd” value under setting [4] is 31.8 nM.
On to “UUAUGAGCGAUAGGAUAUACUGAGAUUGAAUGGGUAGAAGGAUCAAUUGUGUGGAAGACAUGAGGAUCACCCAUGUUACGGGCC”, for which the “apparent Kd” value runs as follows: under setting [1], 104 nM; under setting [2], 337 nM.
Regarding “GCCGGGUGGGUAGGAUAUGGCUAUGUCUCAUUGCUAGAAGGACCAACUGCUACAUGAGGAUCACCCAUGUCGUAGUGCACCCGG”, the “apparent Kd” value reads like this: under setting [1], 138 nM; under setting [2], 28.9 nM.
In the same order, the values of “CGCCAAUUGGCACAGGAUAUGAGCAUGCUCACAUGAGGAUCACCCAUGUGAUUACCAACGCAAAAUCAGAAGGGUGCCCUCGUCA” are 147 nM and 97.1 nM.
For the sequence “UUAAGGGACUGAGGAUAUACAUGAAUUAUGUUUGUAGAAGGCAGAUUGUUAGUUUAUUCACUAUACAUGAGGAUCACCCAUGUU”, the “apparent Kd” value is, setting by setting: under setting [3], 25.1 nM; under setting [4], 20.6 nM.

These data come from the EternaBench riboswitch data.
